The values that follow come from ChEMBL document CHEMBL4152329, “Benzofuran hydrazones as potential scaffold in the development of multifunctional drugs: Synthesis and evaluation of antioxidant, photoprotective and antiproliferative activity” (Eur J Med Chem, 2018).

A short description of assay [1]: Antiproliferative activity against human Colo38 cells after 7 days by Coulter counter method. The class given is functional, cell-based. The settings on record: 168 h. The essentials:
(§1)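 RPMI 1640 with 10% FBS, penicillin, streptomycin and 2 mM glutamine, pH 7.2, 37 °C, 5% CO2. Stocks 20 mM in MeOH/DMSO 10%, diluted in MeOH, added at serial dilutions. Cells suspended in physiological solution and counted by Coulter counter. IC50 = 50% growth inhibition while untreated cells in log phase. Untreated cells as negative control on every plate.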

The nature of assay [2]: UV filtering activity of the compound assessed as maximum absorption wavelength. The class given is functional. A digest of the protocol:
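UV absorption spectrum recorded in methanol at 0.000034 (± 0.0000033) M; wavelength of maximum absorption taken, together with molar extinction coefficient.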

Assay [3] can be described thus: UV filtering activity of the compound assessed as solar protection factor relative to control. In kind it is functional. The essentials:
(§2)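 Spectra recorded on methanolic solutions at 0.000034 (± 0.0000033) M. Absorbance converted to transmittance by A(λ) = −Log[T(λ)], and SPF, UVA/UVB ratio, UVAPF and critical wavelength derived from the transmittance spectrum. Method adapted from the official in vitro SPF method; UVAPF per ISO-24443. PBSA served as reference.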

The nature of assay [4]: UV filtering activity of the compound assessed as UVA/UVB ratio. The class given is functional. A digest of the protocol: as §2
The nature of assay [5]: UV filtering activity of the compound assessed as UVA protection factor value relative to control. The class given is functional. The essentials: as §2
Assay [6] in a line: Antioxidant activity assessed as AAPH-induced radical scavenging activity by measuring trolox equivalents for oxygen radical absorbance capacity measured at 5 mins intervals up to 30 mins by ORAC-FL assay. In kind it is functional. A digest of the protocol: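 Fluorescein (85 nM) as target, AAPH as peroxyl radical generator, 0.2 mL final volume. Compounds dissolved in methanol and diluted in phosphate buffer pH 7.4. Fluorescence read at ex 485/em 538 nm, 37 °C, every 5 min up to 30 min after AAPH. Value from difference in areas under fluorescein decay curves, blank vs sample. Trolox calibration 40–240 µM; µmol TE per gram compound.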

The nature of assay [7]: Antioxidant activity assessed as DPPH free radical scavenging activity by measuring trolox equivalent by spectrophotometric analysis. The class given is functional. A digest of the protocol: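 Diluted compound solution (0.750 mL) added to 1.5 mL methanolic DPPH. Absorbance decrease read at 517 nm. Blank was DPPH plus methanol. Inhibition % = [(AB−As)/AB]×100. Trolox calibration curve used as standard.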
On the technique in general: Loss of DPPH colour is used to gauge radical scavenging.

Assay [8] can be described thus: UV filtering activity of the compound assessed as wavelength at which the integral of the spectral absorbance curve reaches 90% of area under the curve from 290 to 400 nm. In kind it is functional. The essentials:
as §2

Assay [9] deals with K562. The assay is described as follows: Antiproliferative activity against human K562 cells after 7 days by Coulter counter method. The class given is functional, cell-based. The settings on record: K562, 168 h. A digest of the protocol: as §1
Assay [10] can be described thus: Antioxidant activity assessed as ferric ion reducing activity by measuring trolox equivalents after 10 mins by FRAP assay. The class given is functional. A digest of the protocol: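 Reagent made fresh: 0.1 M acetate buffer pH 3.6, 10 mM TPTZ in 40 mM HCl and 20 mM FeCl3 at 10:1:1 (v/v/v). Diluted sample (0.1 mL) added to 1.9 mL reagent; solvent used for blank. Absorbance at 593 nm after 10 min, increase taken over blank. Expressed as Trolox activity from calibration curve.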

The subject of assay [11] is K562. The assay is described as follows: Induction of erythroid differentiation on human K562 cells after 5 days by benzidine staining-based assay. The class given is functional. The essentials: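 K562 cells treated in culture, then scored for erythroid differentiation by benzidine staining with 0.2% benzidine in 5 M glacial acetic acid and 10% H2O2. Assayed after 5, 6 and 7 days of treatment; value given as percentage of differentiated cells.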

pIC50: −log10 of the molar value.

For the compound `O=C(N/N=C/c1ccc(O)c(O)c1O)c1cc2ccccc2o1`, the pIC50 in [1] is 5.19; in the assay on K562 [9] it was 5.22. In addition, the Activity came to 336 nm in assay [2]; 5260 µmolequiv/g in [6]; 9210 µmolequiv/g in assay [7]; 353 nm in assay [8]; 13200 µmolequiv/g in [10]. In [3], the SPF was determined as 7.58. The Ratio in assay [4] was found to be 0.85. In addition, the UVAPF in [5] stood at 2.45.
Take `O=C(N/N=C/c1c(O)cc(O)cc1O)c1cc2ccccc2o1`: the negative logarithm of the IC50 (pIC50) is 4.61 in assay [1] and 4.19 with K562 [9]. Besides, the Activity in assay [2] stood at 345 nm; in [6], 3560 µmolequiv/g; in assay [7], 1140 µmolequiv/g; in assay [8] it was 366 nm; in assay [10] it was 4020 µmolequiv/g. Besides, in assay [3], the SPF worked out at 1.99. Also, the Ratio in assay [4] was 1.32. Further, the UVAPF in assay [5] is 2.02.
Turning to `O=C(N/N=C/c1ccc(O)cc1)c1cc2ccccc2o1`, the values for the negative logarithm of the IC50 (pIC50) (in assay [1]; in the assay on K562 [9]) were 4.40 and 4.10, respectively. The Activity was determined as 328 nm in assay [2]; 26100 µmolequiv/g in assay [6]; 45.8 µmolequiv/g in assay [7]; 322 nm in assay [8]; 2290 µmolequiv/g in [10]. Also, in [3], the SPF turned out to be 3.4. In addition, the Ratio in [4] stood at 0.29. Further, in assay [5], the UVAPF amounted to 1.03.
Take `CCN(CC)c1ccc(/C=N/NC(=O)c2cc3ccccc3o2)c(O)c1`: the negative-log IC50 (pIC50) in [1] is 6.36; in the assay with K562 [9], 6.28. The Activity came to 381 nm in assay [2]; 22100 µmolequiv/g in [6]; 1010 µmolequiv/g in assay [7]; 387 nm in assay [8]; 4150 µmolequiv/g in assay [10]. Besides, the SPF in assay [3] amounted to 2.59. Also, the Ratio in assay [4] came out at 1.29. Moreover, in assay [5], the UVAPF amounted to 3.6.
Consider `COc1cc(/C=N/NC(=O)c2cc3ccccc3o2)ccc1O`, for which the pIC50 was 4.31 in [1] and 5.25 in the assay with K562 [9]. In addition, the Activity came to 334 nm in assay [2]; 10900 µmolequiv/g in assay [6]; 101 µmolequiv/g in [7]; 371 nm in assay [8]; 5% with K562 [11]; 3100 µmolequiv/g in assay [10]. Moreover, the SPF in assay [3] amounted to 3.36. Also, in assay [4], the Ratio came to 2.33. The UVAPF in assay [5] turned out to be 5.57.
Regarding `O=C(N/N=C/c1cccc(O)c1)c1cc2ccccc2o1`, the negative-log IC50 (pIC50) in [1] was 5.21; in the assay with K562 [9], 4.28. The Activity is 314 nm in [2]; 6790 µmolequiv/g in assay [6]; 76.7 µmolequiv/g in assay [7]; 353 nm in [8]; 1670 µmolequiv/g in [10]. Also, the SPF in assay [3] turned out to be 7.58. For the same compound, in assay [4], the Ratio came out at 0.85. The UVAPF in assay [5] was determined as 2.45.
Turning to `O=C(N/N=C/c1ccc(O)cc1O)c1cc2ccccc2o1`, the pIC50 in assay [1] was 6.24; with K562 [9] it was 5.37. Moreover, the Activity in assay [2] came to 343 nm; in [6] it was 9380 µmolequiv/g; in assay [7], 149 µmolequiv/g; in [8], 342 nm; with K562 [11], 5%; in assay [10] it was 1210 µmolequiv/g. Also, in [3], the SPF is 10.2. Also, the Ratio in assay [4] is 0.26. The UVAPF in [5] is 1.5.
On to `O=C(N/N=C/c1cc(O)ccc1O)c1cc2ccccc2o1`, for which the negative-log IC50 (pIC50) in [1] is 5.20; with K562 [9] it was 4.43. The Activity is 306 nm in assay [2]; 19000 µmolequiv/g in assay [6]; 6200 µmolequiv/g in assay [7]; 366 nm in assay [8]; 6970 µmolequiv/g in [10]. Moreover, the SPF in assay [3] was 2.18. Besides, the Ratio in assay [4] turned out to be 1.33. For the same compound, in assay [5], the UVAPF was 2.38.
In the case of `O=C(N/N=C/c1c(O)ccc2ccccc12)c1cc2ccccc2o1`, the results for the pIC50 (in [1]; in the assay with K562 [9]) were 5.52 and 5.35, respectively. Further, the Activity came to 329 nm in assay [2], 132 µmolequiv/g in assay [7], 359 nm in [8] and 132 µmolequiv/g in assay [10]. The SPF in [3] was 8.82. For the same compound, the Ratio in assay [4] came to 0.39. Moreover, in assay [5], the UVAPF turned out to be 2.85.
As to `O=S(=O)(O)c1ccc2[nH]c(-c3ccccc3)nc2c1`, the Activity in assay [2] is 302 nm; in assay [8] it was 394 nm. Moreover, in [3], the SPF was found to be 1.68. In [4], the Ratio is 1.27. For the same compound, the UVAPF in assay [5] is 5.1.
For `O=C(N/N=C/c1cc(Cl)ccc1O)c1cc2ccccc2o1`, the negative logarithm of the IC50 (pIC50) in [1] is 5.69; in the assay on K562 [9], 5.43. The Activity is 310 nm in [2], “Below limit of detection” in assay [7], 357 nm in [8] and 46.3 µmolequiv/g in assay [10]. In assay [3], the SPF amounted to 5.78. Moreover, in assay [4], the Ratio was determined as 1.14. Further, the UVAPF in assay [5] worked out at 2.89.

As a reminder, the pIC50 is the negative decadic logarithm of the IC50, by convention in mol/L.
